Experimental data as given in ChEMBL document CHEMBL1154869, “Melodinines A-G, monoterpenoid indole alkaloids from Melodinus henryi” (J Nat Prod, 2010).

Experiments:
Format in all cases: functional, cell-based
HL-60 = test: Cytotoxic activity against human HL60 cells after 48 hrs by MTT assay; conditions: HL-60, 48 h
How it was run: (§1)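 Cells kept in RPMI1640 or DMEM with 10% FBS, 5% CO2, 37 °C. Adherent lines seeded in 96-well plates and left 12 h to attach; suspension cells (HL-60) seeded at drug addition, 1 × 10^5 cells/mL. Compounds at 0.0625, 0.32, 1.6, 8 and 40 µM in triplicate for 48 h. Viability by MTT; IC50 from growth curves via Reed and Muench method; cisplatin positive control.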

A549 = test: Cytotoxic activity against human A549 cells after 48 hrs by MTT assay; conditions: A549, 48 h; how it was run: as §1
SMMC-7721 = test: Cytotoxic activity against human SMMC7721 cells after 48 hrs by MTT assay; conditions: SMMC-7721, 48 h; how it was run: as §1
SK-BR-3 = test: Cytotoxic activity against human SK-BR-3 cells after 48 hrs by MTT assay; conditions: SK-BR-3, 48 h; how it was run: as §1

Compound	IC50 (HL-60) [µM]	IC50 (A549) [µM]	IC50 (SMMC-7721) [µM]	IC50 (SK-BR-3) [µM]
CCC1=CN2CC[C@]34c5ccccc5-n5c3c(cc(C(=O)OC)c5=O)[C@H]1C[C@H]24 [MELODININE B]	> 40	> 40	> 40	> 40
CC[C@]12CCC[N+]3([O-])CCc4c(n(c5ccccc45)[C@H](OC)C1)[C@H]23 (some centres undefined) [MELODININE F]	> 40	> 40	> 40	> 40
CC[C@@H]1CN2CC[C@]34c5ccccc5-n5c3c(cc(C(=O)O)c5=O)[C@H]1C[C@H]24 [MELODININE C]	> 40	> 40	> 40	> 40
CC[C@@H]1CN2CC[C@]34c5ccccc5-n5c3c(cc(C(N)=O)c5=O)[C@H]1C[C@H]24 [LEUCONICINE A]	> 40	> 40	> 40	> 40
CC[C@@]12CCCN3C(=O)C=C4c5ccccc5N(C(=O)CC1)C432 (some centres undefined) [MELODININE E]	> 40	> 40	> 40	> 40
CC[C@@]12C=Cn3c4c(c5ccccc53)CC[N+]([O-])(CCC1)[C@H]42 (some centres undefined) [MELODININE G]	> 40	> 40	> 40	> 40
C/C=C(/C=O)[C@@H]1C[C@H]2c3[nH]c4ccccc4c3CCN2C=C1C(=O)OC [VALLESIACHOTAMINE]	2	26	16.8	24.7
COC(=O)C1=C2Nc3ccccc3[C@]23CCN2CC[C@H]1[C@@]1(O[C@H]1C)[C@@H]23 [MELODININE D]	> 40	> 40	> 40	> 40
CC[C@@]12C=Cn3c4c(c5ccccc53)CCN(CCC1)[C@H]42	> 40	> 40	> 40	> 40
CC[C@@H]1CN2CC[C@]34c5ccccc5-n5c3c(cc(C(=O)OC)c5=O)[C@H]1C[C@H]24 [LEUCONICINE B]	> 40	> 40	> 40	> 40
CC[C@]12CCCN3CCc4c(n(c5ccccc45)[C@H](OC)C1)[C@@H]32	> 40	> 40	> 40	> 40
